Experimental data of several laboratories.
Lines come from different studies, so protocols differ.
PPARG: Peroxisome proliferator-activated receptor gamma (PPARG, Homo sapiens, UniProt P37231)
HDAC5: Histone deacetylase 5 (HDAC5, Homo sapiens, UniProt Q9UQL6)
CHEK1: Serine/threonine-protein kinase Chk1 (CHEK1, Homo sapiens, UniProt O14757)

COc1ccc(-c2nsc(NC(=O)[C@@H]3C[C@H]3C)c2C)cc1
EC50 (Metabotropic glutamate receptor 5 (GRM5, Homo sapiens, UniProt P41594); calcium signal, agonist): > 25000 nM

Cc1ccc(-c2ccc(F)cc2COc2ccc(CCC(=O)O)cc2)cc1
EC50 (PPARG; reporter gene, agonist, luciferase): > 100000 nM

CC[C@@H](Oc1cccc(CN(CCCOc2ccc(OC)cc2)c2nc3ccccc3o2)c1)C(=O)O
Kd (PPARG; binding, ITC): 9030 nM

CC(=O)c1cc([N+](=O)[O-])c(Sc2cccc(Cl)c2Cl)s1
EC50 (Caspase-3 (CASP3, Homo sapiens, UniProt P42574); enzyme activity, inhibitor): > 50000 nM

O=C(CCCCCCC(=O)Nc1ccc([C@H]2O[C@@H](CSc3nc(-c4ccccc4)c(-c4ccccc4)o3)C[C@@H](c3ccc(CO)cc3)O2)cc1)NO
Kd (HDAC5; cell-free assay): > 30200 nM

COc1cc(NC(=O)CCCCCCC(=O)O)c(Cl)cc1NC(=O)Nc1cnc(C#N)cn1
IC50 (CHEK1; enzyme activity, inhibitor): 57.9 nM

CC1(C)C=Cc2c(ccc3c2OC[C@@H](c2ccc(O)cc2O)C3)O1
Kd (PPARG; binding, ITC): 14600 nM

Cc1noc(C)c1-c1ccc(-c2nc3cnccn3c2NC(C)(C)C)cc1
Kd (Bromodomain and PHD finger-containing protein 3 (BRPF3, Homo sapiens, UniProt Q9ULD4); cell-free assay, competition with immobilised ligand): 40000 nM

COc1cc(-c2ccc3c(c2)Nc2ccc(NC(N)=O)cc2NC3=O)ccc1[N+](=O)[O-]
IC50 (CHEK1; enzyme activity, inhibitor): 6.41 nM

COc1cc(Nc2ncc3c(n2)-c2ccc(Cl)cc2C(c2c(F)cccc2OC)=NC3)ccc1C(=O)NCCOCCOCCNC(=O)COc1cccc2c1C(=O)N(C1CCC(=O)NC1=O)C2=O (stereo not shown)
Kd (Ferrochelatase, mitochondrial (FECH, Homo sapiens, UniProt P22830); binding; lysate): 6430 nM

O=C(O)c1ccc(-c2[nH]nc3c2Cc2cc(CNC4CCC(O)CC4)ccc2-3)o1 (stereo not shown)
IC50 (CHEK1; enzyme activity, inhibitor): 1560 nM

Cc1cc2nc3c(=O)[nH]c(=O)nc-3n(C[C@H](O)[C@H](O)[C@H](O)COP(=O)(O)OP(=O)(O)OC[C@H]3O[C@@H](n4cnc5c(N)ncnc54)[C@H](O)[C@@H]3O)c2cc1C
Kd (YTH domain-containing family protein 2 (YTHDF2, Homo sapiens, UniProt Q9Y5A9); binding; lysate): 62 nM

COC(=O)Cc1ccc2c(c1)NC(=O)c1ccc(-c3cc(OC)ncc3C)cc1N2
IC50 (CHEK1; enzyme activity, inhibitor): 7.79 nM

CCOCc1nc(O)c(-c2nnc(Cc3ccc(Cl)cn3)o2)c(O)c1-c1c(OC)cccc1OC
EC50 (Apelin receptor (Rattus norvegicus, UniProt Q9JHG3); cAMP, agonist): 0.02 nM

COc1cc(-c2ccc3c(c2)Nc2ccc(OCCN4CCOCC4)cc2NC3=O)ccc1[N+](=O)[O-]
IC50 (CHEK1; enzyme activity, inhibitor): 24.5 nM

C#Cc1cccc(Nc2ncnc3cc(OC)c(OCCCCCCC(=O)NO)cc23)c1
Kd (HDAC5; cell-free assay): > 30200 nM
